In PubChem BioAssay AID504623 (Broad Institute, 2011):
Results filed as inconclusive are left out. Active and inactive are the calls of the source.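 How the source made its calls: active means mean replicate inhibition of at least 25% with at least 60% of replicates reaching that level; inconclusive means only one of the two criteria is met; inactive means neither criterion met.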

Each compound was assayed on SUM159 tumorsphere formation, imaging count, 8-9 days (assay: blockade of breast tumor sphere growth – imaging, SUM159 cells, single point, dry powder, orthogonal assay for breast cancer stem cell project, late-stage follow-up (AID 504623)). Conditions: at 25 µM; stronger effect = higher value.
Outline: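 Times: 8-day incubation, 37 °C; material: SUM159 cells forming tumorspheres in methylcellulose suspension; amount: 1000 SUM159 cells per well; doses: single point, 200 nL compound pinned into medium per well; signal: Brightfield imaging at 2x, 9 sites/well; buffer or medium: culture medium containing 0.5% methylcellulose; format: Low-attachment wells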
Compound CC(C)(C)c1ccc(C2CC2C(=O)N/N=C/c2ccc[nH]2)cc1 (centres undefined) has an inhibition of 62.8%.
Cc1csc(NC(=O)c2ccc(COc3cccc(OC(F)(F)F)c3)o2)n1 was tested, and the inhibition was 22.2% (inactive).
CC(C)c1ccc(/C=C/C(=O)NC2=NCCS2)cc1 was tested, and the inhibition was 10.4% (inactive).
With Cc1cc(Cl)ccc1OCC(=O)N/N=C/c1ccc[nH]1 the inhibition was 3.98% (inactive).
In the case of Cc1csc(NC(=O)c2ccc(COc3ccccc3F)o2)n1, the inhibition is reported as 4.83% (inactive).
Cc1csc(NC(=O)c2ccc(COc3cccc(C#N)c3)o2)n1 was tested, and the inhibition was 44.2%.
Cc1csc(NC(=O)c2ccc(COc3cccc(Cl)c3)o2)n1 was tested, and the inhibition was 19.5% (inactive).
In the case of COc1cccc(OCc2ccc(C(=O)Nc3nc(C)cs3)o2)c1, the inhibition is reported as -6.02% (inactive).
With O=C(COc1c(Cl)cc(Cl)cc1Cl)N/N=C/c1ccc[nH]1 the inhibition was -7.47% (inactive).
CC(C)(C)c1ccc2c(c1)OC(C(=O)N/N=C/c1ccc[nH]1)CO2 (centres undefined) gave an inhibition of 34.1%.
In the case of Cc1csc(NC(=O)c2ccc(COc3ccccc3)o2)n1, the inhibition is reported as 21.4% (inactive).
In the case of O=C(/C=C/c1ccc(-c2ccccc2)cc1)NC1=NCCS1, the inhibition is reported as 4.08% (inactive).
With O=C(COc1ccc(Cl)cc1Cl)N/N=C/c1ccc[nH]1 the inhibition was -22.3% (inactive).
CC(C)c1ccc(/C=C/C(=O)Nc2ccccc2)cc1 showed an inhibition of 62.4%.
